ChEMBL document CHEMBL1124637, “Synthesis and antiviral activity of several 2,5'-anhydro analogues of 3'-azido-3'-deoxythymidine, 3'-azido-2',3'-dideoxyuridine, 3'-azido-2',3'-dideoxy-5-halouridines, and 3'-deoxythymidine against human immunodeficiency virus and Rauscher-murine leukemia virus” (J Med Chem, 1989)

How the values were obtained:
CCRF-CEM [1] = assay: Concentration of compound required to inhibit 50% of viral replication of human immunodeficiency virus in CEM-F cells; format: functional, cell-based
CCRF-CEM [2] = assay: Concentration of compound required to inhibit 50% of host cell replication of human immunodeficiency virus in CEM-F cells; format: functional
[3] = system: Rauscher murine leukemia virus; assay: Concentration of compound required to inhibit 50% of host cell replication of Rauscher-Murine leukemia virus; format: functional
[4] = Ratio of TICD50 to that of IC50 of Rauscher-Murine leukemia virus (R-MuLv); format: functional; design: reference not given here
[5] = Ratio of TICD50 to that of IC50 of human immunodeficiency virus (HIV-1); format: functional; design: reference not given here
[6] = system: Rauscher murine leukemia virus; assay: Concentration of compound required to inhibit 50% of viral replication of Rauscher-Murine leukemia virus; format: functional, organism-based
[7] = Metabolic stability (Half life) at pH-2.0 was evaluated; format: ADME
Procedure, shortened: (§1)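 Chemical (non-enzymatic) stability. Each compound at 2 mg/mL was incubated in 0.01 N HCl (pH 2.0) at 37 °C. Aliquots taken at various times were run on reverse-phase C-18 HPLC with a linear 0–30% CH3CN gradient into 0.01 M ammonium acetate (pH 5.5) over 30 min, with UV detection at 254 nm. Remaining anhydro compound, released parent nucleoside and pyrimidine base were quantified, and the half-life was derived.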

[8] = Metabolic stability (Half life)of the compound at pH-7.4 was evaluated; format: ADME
Procedure, shortened: (§2)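 Compound at 2 mg/mL held at 37 °C in phosphate-buffered saline, pH 7.4, with no enzymes present. At various times, aliquots were analysed by reverse-phase C-18 HPLC with a linear 0–30% CH3CN gradient into 0.01 M ammonium acetate (pH 5.5) over 30 min, monitored by UV at 254 nm. Intact anhydro compound, generated parent nucleoside and pyrimidine base were measured, and the half-life was derived.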

[9] = Metabolic stability (Half life) at pH-7.4 was evaluated; format: ADME; procedure, shortened: as §2
[10] = Metabolic stability (Half life)of the compound at pH-2.0 was evaluated; format: ADME; settings: read-out: T1/2 h/; procedure, shortened: as §1
[11] = system: Rauscher murine leukemia virus; assay: Cytotoxic concentration of compound required to inhibit 50% of host cell replication of Rauscher-Murine leukemia virus; format: functional

Q: For `[N-]=[N+]=N[C@H]1C[C@H](n2cc(Br)c(=O)[nH]c2=O)O[C@@H]1CO`, which IC50 (CCRF-CEM [1]) is on record?
A: 8.73 µM

Q: And the “CC50 (50% host cell growth inhibition)” value (CCRF-CEM [2])?
A: 127 µM

Q: And the TCID50 [3]?
A: >301 µM

Q: What about the Ratio [4] of the same molecule?
A: 1309

Q: And the Ratio [5]?
A: 15

Q: What about the IC50 [6] of the same molecule?
A: 0.23 µM

Q: For `[N-]=[N+]=N[C@H]1C[C@H](n2cc(I)c(=O)[nH]c2=O)O[C@@H]1CO`, which IC50 (CCRF-CEM [1]) is on record?
A: 12.6 µM

Q: And the “CC50 (50% host cell growth inhibition)” value (CCRF-CEM [2])?
A: 153 µM

Q: And the TCID50 [3]?
A: >264 µM

Q: And the Ratio [4]?
A: 1257

Q: What about the Ratio [5] of the same molecule?
A: 12

Q: And the IC50 [6]?
A: 0.21 µM

Q: What does the source list for `CC1=CN([C@H]2C[C@H](N=[N+]=[N-])[C@@H](CO)O2)C(N)NC1=O` (stereo partly specified)?
A: half-life [7]: 2.33 h; half-life [8]: > 168 h; IC50 (CCRF-CEM [1]): 12 µM; CC50 (50% host cell growth inhibition) (CCRF-CEM [2]): 470 µM; TCID50 [3]: >376 µM; Ratio [4]: 3; Ratio [5]: 39; IC50 [6]: 114 µM

Q: Which results are given for `[N-]=[N+]=N[C@H]1C[C@H]2O[C@@H]1COC1NC(=O)C(Br)=CN12` (stereo partly specified)?
A: half-life [7]: 0.238 h; half-life [9]: 60.5 h; IC50 (CCRF-CEM [1]): 28 µM; CC50 (50% host cell growth inhibition) (CCRF-CEM [2]): 168 µM; TCID50 [3]: >319 µM; Ratio [4]: 20; Ratio [5]: 6; IC50 [6]: 16.1 µM

Q: For `[N-]=[N+]=N[C@H]1C[C@H]2O[C@@H]1COC1NC(=O)C=CN12` (stereo partly specified), which half-life [9] is on record?
A: 120 h

Q: And the half-life [10]?
A: 0.188 h

Q: What about the IC50 (CCRF-CEM [1]) of the same molecule?
A: 4.95 µM

Q: What about the “CC50 (50% host cell growth inhibition)” value (CCRF-CEM [2]) of the same molecule?
A: >100 µM

Q: What about the Ratio [5] of the same molecule?
A: 20

Q: For `CC1=CN2C(NC1=O)OC[C@H]1O[C@@H]2C[C@@H]1N=[N+]=[N-]` (stereo partly specified), which half-life ([7]; read-out: T1/2 h/) is on record?
A: 0.492 h

Q: What about the half-life [9] of the same molecule?
A: > 75 h

Q: And the IC50 (CCRF-CEM [1])?
A: 0.56 µM

Q: What about the “CC50 (50% host cell growth inhibition)” value (CCRF-CEM [2]) of the same molecule?
A: >100 µM

Q: And the TCID50 [3]?
A: >400 µM

Q: What about the Ratio [4] of the same molecule?
A: 1481

Q: And the Ratio [5]?
A: 179

Q: And the IC50 [6]?
A: 0.27 µM

Q: What does the source list for `[N-]=[N+]=N[C@H]1C[C@H]2O[C@@H]1COC1NC(=O)C(I)=CN12` (stereo partly specified)?
A: IC50 (CCRF-CEM [1]): 27.1 µM; CC50 (50% host cell growth inhibition) (CCRF-CEM [2]): 194 µM; TCID50 [3]: >277 µM; Ratio [4]: 16; Ratio [5]: 7; IC50 [6]: 17.7 µM

Q: Which half-life [7] does the source give for `CC1=CN2C(NC1=O)OC[C@@H]1CC[C@H]2O1` (stereo partly specified) here?
A: 0.00381 h

Q: And the half-life [8]?
A: 84.3 h

Q: What about the IC50 (CCRF-CEM [1]) of the same molecule?
A: 48 µM

Q: And the “CC50 (50% host cell growth inhibition)” value (CCRF-CEM [2])?
A: 346 µM

Q: And the TCID50 [11]?
A: >480 µM

Q: What about the Ratio [4] of the same molecule?
A: 1

Q: What about the Ratio [5] of the same molecule?
A: 7

Q: What about the IC50 [6] of the same molecule?
A: > 480 µM

Q: For `Cc1cn([C@H]2CC[C@@H](CO)O2)c(=O)[nH]c1=O`, which IC50 (CCRF-CEM [1]) is on record?
A: 0.38 µM

Q: And the TCID50 [3]?
A: >442 µM

Q: What about the Ratio [4] of the same molecule?
A: 1

Q: And the Ratio [5]?
A: 631

Q: What about the IC50 [6] of the same molecule?
A: > 442 µM

Q: What does the source list for `[N-]=[N+]=N[C@H]1C[C@H](n2ccc(=O)[nH]c2=O)O[C@@H]1CO` [NAVURIDINE]?
A: IC50 (CCRF-CEM [1]): 2.76 µM; TCID50 (CCRF-CEM [2]): 166 µM; TCID50 [3]: >395 µM; Ratio [4]: 3; Ratio [5]: 60; IC50 [6]: 138 µM

Q: Which results are given for `Cc1cn([C@H]2C[C@H](N=[N+]=[N-])[C@@H](CO)O2)c(=O)[nH]c1=O` [ZIDOVUDINE]?
A: IC50 (CCRF-CEM [1]): 0.1 µM; TCID50 [3]: >400 µM; Ratio [4]: 17391; Ratio [5]: 290; IC50 [6]: 0.023 µM
